Laboratory results as given in PMC8919062 (European journal of medicinal chemistry, 2021).

Assays:
Class IIa HDACs = test: class-distinguishing fluorogenic substrates whole-cell assay, class IIa, HT-29; assay type: cell-based; conditions: read-out: IC50 Class-IIa, HT-29 cells, Boc-Lys-TFA substrate
Class I/IIb HDACs [1] = test: class-distinguishing fluorogenic substrates whole-cell assay, class I/IIb, HT-29; assay type: cell-based; conditions: read-out: IC50 Class-I/IIb, HT-29 cells, Boc-Lys-Ac substrate
[2] = system: indigenous class-IIa HDACs; conditions: read-out: IC50 binding to indigenous class-IIa HDACs; THP-1 cells; ref [19]; cited from earlier work
HDAC9 = conditions: in words; ref [19],[20]; cited from earlier work
HDAC4 = conditions: read-out: IC50 HDAC4 non-cell-based inhibition; ref [19],[20]; cited from earlier work
Class I/IIb HDACs [3] = test: class-distinguishing fluorogenic substrates whole-cell assay, class I/IIb, L3.6; assay type: cell-based; conditions: read-out: IC50 Class I/IIb HDACs, L3.6 cells
In short: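 Whole cells incubated with 200 µM Boc-Lys-Ac (class-I/IIb selective substrate) in RPMI without phenol red plus 0.1% FBS, 3 h at 37 °C. Test compound given as an 11-point curve at 5% final DMSO; 5 µM trichostatin A served as positive control and DMSO alone as negative control. Trypsin developer (2.5 mg/mL, with tween 80) added for 1 h to lyse cells and release fluorophore. Read at ex 360 / em 460 nm; IC50 by nonlinear fit.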

Other HDACS = test: fluorogenic assay against recombinant HDAC proteins, other HDACs; assay type: biochemical, human; conditions: read-out: IC50 Other HDACS
In short: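 Recombinant human HDACs screened with commercial fluorogenic enzyme assay kits, following the manufacturer protocol, at 9 dilutions of test compound. Fluorescence read on a microplate reader. IC50 from nonlinear curve fit of % HDAC activity inhibition vs compound concentration.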

HDAC5 = conditions: read-out: IC50 HDAC5 non-cell-based inhibition; ref [19],[20]; cited from earlier work

| Compound | IC50 (Class IIa HDACs) [nM] | IC50 (Class I/IIb HDACs [1]) [nM] | IC50 [2] [nM] | IC50 HDAC9 non-cell-based inhibition (HDAC9) | IC50 (HDAC4) [nM] | IC50 (Class I/IIb HDACs [3]) [nM] | IC50 (Other HDACS) [nM] | IC50 (HDAC5) [nM] |
| --- | --- | --- | --- | --- | --- | --- | --- | --- |
| N-(3-(benzylamino)-2,2-dimethyl-3-oxopropyl)-4-(5-(trifluoromethyl)-1,2,4-oxadiazol-3-yl)benzamide [Compound 10] | 933 ± 260 | > 15000 |  |  |  |  |  |  |
| CC(C)(CNC(=O)c1cccc(-c2noc(C(F)(F)F)n2)c1)c1coc(-c2ccccc2)n1 [TMP195] |  |  | 300 | low nM range | > 100 | > 5000 | > 5000 | > 100 |
